From ChEMBL document CHEMBL4680088, “Highly Effective Dual-Function Near-Infrared (NIR) Photosensitizer for Fluorescence Imaging and Photodynamic Therapy (PDT) of Cancer” (J Med Chem, 2016)
The source made the active and inactive calls. The rule behind the calls is not given here.

Assays:
[1] = Drug uptake in tumor of BALB/c mouse xenografted with […] cells at 1 umol/kg, iv measured after 24 to 48 hrs using 14C-labeled cpd by scintillation counting method; type: ADME, organism-based, Neoplasm; details: in vivo, time 24-48 hrs, dose 1 µmol/kg
In short: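 Colon 26 tumor-bearing BALB/c mice (~50 mm3) received 14C-labeled compound 1.0 μmol/kg iv (0.1 μCi/mouse), 3 mice/time point. Mice euthanized at 24, 48 and 72 h; tumor and muscle removed, weighed and solubilized overnight at 50 °C. Radioactivity counted; results given as mean cpm/g tissue ± SD.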

Colon 26 [2] = test: Photodynamic therapy against […] cells assessed as reduction in cell viability at 0.1 to 0.4 uM incubated for 24 hrs followed by exposure to 0.25J/cm2 irradiation by MTT assay; type: functional, cell-based; details: dose 0.1-0.4 µM
In short: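 Murine Colon 26 cells (3600/well) exposed to a range of photosensitizer concentrations for 24 h, then irradiated at 787 nm, 0.25 J/cm2 (3.2 mW/cm2). MTT readout 48 h after light. Percent survival taken relative to untreated cells after blank subtraction. Experiments done in triplicate.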

[3] = Photosensitizing activity in mouse Colon 26 cells assessed as induction of STAT3 cross-linking at 125 nM incubated for 24 hrs followed exposure to irradiation at 797 nm light (3 J/cm2) by Western blotting analysis
[4] = Drug uptake in tumor of BALB/c mouse xenografted with […] cells at 0.25 umol/kg, iv measured after 4 hrs by fluorescence imaging; type: ADME, organism-based, Neoplasm; details: in vivo, dose 0.25 µmol/kg
In short: (§1)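 Subcutaneous Colon 26 tumors (~50 mm3) on the shoulder of BALB/c mice, 3 mice/group. Photosensitizer 0.25 μmol/kg iv in 1% Tween 80/D5W. Under isoflurane, Maestro spectral imaging used the Deep Red filter set (Ex 671–705 nm, Em 750 nm long-pass, 2 s exposure). Images taken at 4, 8, 12, 24 and 48 h; unmixed tumor signal quantified.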

Mus musculus = test: Photosensitizing activity in BALB/c mouse implanted with mouse Colon 26 cells assessed as induction of STAT3 cross-linking at 0.47 umol/kg, iv for 24 hrs followed by exposure to laser light at 787 nm by Western blotting analysis; details: BALB/c m, dose 0.47 µmol/kg
[5] = Photosensitizing activity in mouse Colon 26 cells assessed as induction of STAT3 cross-linking at 15 nM incubated for 24 hrs followed exposure to irradiation at 797 nm light (3 J/cm2) by Western blotting analysis
[6] = Photosensitizing activity in mouse Colon 26 cells assessed as induction of STAT3 cross-linking at 250 nM incubated for 24 hrs followed exposure to irradiation at 797 nm light (3 J/cm2) by Western blotting analysis
[7] = Photosensitizing activity in mouse Colon 26 cells assessed as induction of STAT3 cross-linking at 30 nM incubated for 24 hrs followed exposure to irradiation at 797 nm light (3 J/cm2) by Western blotting analysis
Colon 26 [8] = test: Photodynamic therapy against […] cells xenografted in BALB/c mouse assessed as reduction tumor volumes by measuring tumor response at 0.25 umol/kg, iv exposed to laser light at 787 nm at a dose of 135 J/cm2 and 35 mW/cm2 after 12 hrs post dose measured at day 60 post dose; type: functional, organism-based; details: dose 0.25 µmol/kg, time 60.0 day
[9] = Photosensitizing activity in mouse Colon 26 cells assessed as induction of STAT3 cross-linking at 60 nM incubated for 24 hrs followed exposure to irradiation at 797 nm light (3 J/cm2) by Western blotting analysis
Colon 26 [10] = test: Photodynamic therapy against […] cells xenografted in BALB/c mouse assessed as reduction tumor volumes by measuring tumor response at 0.25 umol/kg, iv exposed to laser light at 787 nm at a dose of 135 J/cm2 and 35 mW/cm2 after 48 hrs post dose measured at day 60 post dose; type: functional, organism-based; details: dose 0.25 µmol/kg, time 60.0 day
[11] = Drug uptake in tumor of BALB/c mouse xenografted with […] cells at 0.25 umol/kg, iv measured at 24 hrs by fluorescence imaging; type: ADME, organism-based, Neoplasm; details: in vivo, dose 0.25 µmol/kg; in short: as §1
Colon 26 [12] = test: (§2) Photodynamic therapy against […] cells xenografted in BALB/c mouse assessed as reduction tumor volumes by measuring tumor cure response at 0.25 umol/kg, iv exposed to laser light at 787 nm at a dose of 135 J/cm2 and 35 mW/cm2 after 24 hrs post dose measured at day 60 post dose; type: functional; details: dose 0.25 µmol/kg, time 60.0 day
Colon 26 [13] = test: Photodynamic therapy against […] cells assessed as reduction in cell viability at 0.025 uM incubated for 24 hrs followed by exposure to light at 787 nm in the range of 0-1.0 J/cm2 irradiation by MTT assay; type: functional, cell-based
In short: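 Murine Colon 26 cells (3600/well) exposed to 0.025 μM photosensitizer for 24 h. Irradiated at 787 nm from a tunable dye laser, 0–1.0 J/cm2 at 3.2 mW/cm2. MTT added 48 h after light. Blank-subtracted OD divided by untreated OD for each light dose gave percent survival. Single experiment in triplicate.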

[14] = Drug uptake in tumor of BALB/c mouse xenografted with mouse 4T1 cells at 0.25 umol/kg, iv measured after 24 hrs by fluorescence imaging based IVIS spectrum-CT method; type: ADME, organism-based, BALB/c m, Neoplasm; details: in vivo, dose 0.25 µmol/kg
In short: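 BALB/c mice (3/group) were given 4T1-luc cells iv to seed lung tumors, and bioluminescence was imaged at day 9. Photosensitizer 0.25 μmol/kg iv, then fluorescence imaging at 24 h on IVIS Spectrum-CT (Ex 785 nm, Em >830 nm). The fluorescence image was merged with bioluminescence.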

[15] = Skin phototoxicity in BALB/c mouse assessed as foot response at 0.25 umol/kg, iv after 24 to 96 hrs post dose followed by mouse restrainment and one hind foot illumination with solar light for 30 mins; type: organism-based, BALB/c m; details: in vivo, 0.5 h, time 24-96 hrs, dose 0.25 µmol/kg
In short: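 Non-tumor BALB/c mice given photosensitizer 0.25 μmol/kg iv. At 24, 48, 72 or 96 h (3 mice/group), one hind foot was illuminated for 30 min; the other foot served as control. Edema, erythema, epilation and desquamation scored 0 (normal) to 3 (loss of foot), followed for 4 more days.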

Colon 26 (mouse) = test: Drug uptake in tumor of BALB/c mouse xenografted with mouse Colon 26 cells at 0.25 umol/kg, iv measured after 24 hrs followed by exposure to 787 nm light and stoppage of irradiation at regular intervals up to 30 mins by fluorescence imaging based IVIS spectrum-CT method; details: in vivo, at 0.25 µmol/kg
[16] = Stability in mouse Colon 26 cells culture media assessed as hydrolysis of methyl ester to carboxylic acid incubated for 24 hrs by TLC analysis; details: colon 26, 24 h
[17] = as §2; type: functional; parameters: scale not given: the % may be the effect or the level left; details: dose 0.25 µmol/kg; time 60 day
[18] = Drug uptake in tumor of BALB/c mouse xenografted with […] cells at 0.25 umol/kg, iv measured after 24 by fluorescence imaging; type: ADME, organism-based, Neoplasm; details: in vivo, 24 h, dose 0.25 µmol/kg; in short: as §1

Drug uptake [11]	Structure (SMILES)	Activity (Colon 26 [2])	Activity [3] [%]	Activity (Mus musculus)	Activity [5] [%]	Activity [6] [%]	Activity [7] [%]	Activity [9] [%]	Activity (Colon 26 [10])	Activity (Colon 26 [12])	Activity (Colon 26 [13])	also measured
	CCCCN1C(=O)c2c3nc(cc4[nH]c(cc5nc(cc6[nH]c2c(c6C)C1=O)[C@H](CC)[C@H]5C)c(C(C)O[14CH2]CCC)c4C)[C@@H](C)[C@@H]3CCC(=O)OC (some centres not stated)											Drug uptake [1]: Active
	CCCCOC(C)c1c(C)c2cc3nc(c4c5[nH]c(cc6nc(cc1[nH]2)[C@H](C)[C@H]6CC)c(C)c5C(=O)N(CCCC)C4=O)[C@@H](CCC(=O)O)[C@@H]3C (some centres not stated)	Active	9	Active	0.3	15	1.2	5.8	inactive			Drug uptake [4]: Active; Activity (Colon 26 [8]): inactive
Active	CCCCO[C@@H](C)c1c(C)c2cc3nc(c4c5[nH]c(cc6nc(cc1[nH]2)[C@H](C)[C@H]6CC)c(C)c5C(=O)N(CCCC)C4=O)[C@@H](CCC(=O)OC)[C@@H]3C									Active	Active	
Active	CCCCOC(C)c1c(C)c2cc3nc(c4c5[nH]c(cc6nc(cc1[nH]2)[C@H](C)[C@H]6CC)c(C)c5C(=O)N(CCCC)C4=O)[C@@H](CCC(=O)OC)[C@@H]3C (some centres not stated)	Active	1.5	Active	0.1	2.4	0.2	0.5	inactive			Drug uptake [14]: Active; Activity [15]: Non-Toxic; Drug uptake (Colon 26 (mouse)): 40%; Stabilty [16]: Stable; Activity [17]: 80%; Drug uptake [18]: Not Active
Active	CCCCO[C@H](C)c1c(C)c2cc3nc(c4c5[nH]c(cc6nc(cc1[nH]2)[C@H](C)[C@H]6CC)c(C)c5C(=O)N(CCCC)C4=O)[C@@H](CCC(=O)OC)[C@@H]3C									Active	Active	
